Screening results: PubChem, Sanford-Burnham Center for Chemical Genomics
DNMT1 inh = DNMT1 (human) enzyme inhibition; inhibition (reported as % activation of signal), % at 10 µM; DNMT1 molecular beacon, Hinp1I cleavage, fluorescence; 360,000 compounds, 0.83% hits; P26358; in the data active = inhibition above about 50%
Scp1 inh = inhibitors of human Scp-1 phosphatase; Recombinant Scp1, phosphopeptide, malachite green phosphate absorbance; inhibition, % at 20 µM; 340,000 compounds, 0.88% hits;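 active = inhibition above about 50% at 20 µM, limit read from the data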;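 note: plate controls were DMSO wells with enzyme for no effect and wells lacking enzyme for full effect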
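assay system = SCP-1 phosphatase catalytic domain, residues 76-261 | buffer or medium = 50 mM Tris acetate pH 5.5, 0.005% Tween-20, 10 mM MgCl2 | incubation = enzyme reaction 45 min at room temperature, colour 5 min, stabilisation 30 min | signal = Phosphate-binding colour reagent, absorbance read at 630 nm | measure = % inhibition at 20 µM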
Rpn11 block = blocks the human proteasome subunit Rpn11; AID 588493; human 26S proteasome, Ub4-pepOG fluorescence polarization; 20S core pre-blocked with epoxomicin; inhibition, % at 20 µM; 360,000 compounds, 0.59% hits;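 active = inhibition at 20 µM, scaled to each plate's controls, above about 33%, limit read from the data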
Target sequence (O00487 whole entry, looked up): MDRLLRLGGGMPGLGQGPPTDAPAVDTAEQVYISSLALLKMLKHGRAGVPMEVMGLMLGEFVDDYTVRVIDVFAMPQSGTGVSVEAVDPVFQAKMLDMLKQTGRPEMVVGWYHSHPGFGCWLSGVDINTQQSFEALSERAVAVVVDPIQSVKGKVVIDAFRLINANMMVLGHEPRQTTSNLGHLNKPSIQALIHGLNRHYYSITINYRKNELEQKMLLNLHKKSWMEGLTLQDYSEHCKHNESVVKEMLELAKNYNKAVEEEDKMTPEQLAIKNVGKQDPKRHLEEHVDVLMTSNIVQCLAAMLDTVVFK
SUMO1-SIM PPI = SUMO1-SIM interaction modulation; SUMO1 binding to a labelled peptide, TR-FRET, 1 h; inhibition, % at 20 µM; 360,000 compounds, 0.33% hits; AID 602429; in the data active = inhibition above about 37%
Target sequence (P63165 whole entry, looked up): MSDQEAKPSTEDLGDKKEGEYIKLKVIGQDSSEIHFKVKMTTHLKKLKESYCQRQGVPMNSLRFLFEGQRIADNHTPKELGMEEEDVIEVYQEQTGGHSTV
LMPTP inh = blocks human LMPTP phosphatase; recombinant LMPTP-A, OMFP fluorogenic substrate, fluorescence intensity; inhibition, % at 20 µM; 360,000 compounds, 0.22% hits;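 active = compounds that cut the enzyme signal by at least half of the control window in the single-dose screen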;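 note: plate controls were DMSO wells with enzyme plus substrate for no effect and substrate without enzyme for full effect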
Target sequence (P24666 whole entry, looked up): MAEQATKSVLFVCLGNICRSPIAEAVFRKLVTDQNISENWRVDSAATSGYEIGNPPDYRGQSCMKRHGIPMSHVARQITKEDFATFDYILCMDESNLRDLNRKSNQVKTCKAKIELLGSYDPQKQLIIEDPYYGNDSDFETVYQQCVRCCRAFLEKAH
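Test system – LMPTP-A phosphatase enzyme · Quantity – 0.625 nM LMPTP-A final · Reagent – OMFP substrate, 400 µM final · Dosing – one test concentration per compound, 20 µM, with 3% DMSO overall · Timing – 50 min enzyme reaction at room temperature, protected from light · Detection – fluorescence intensity · Controls – substrate-only low control, DMSO enzyme-plus-substrate high control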
STEP inh = blocks human striatal-enriched tyrosine phosphatase; AID 588621; inhibition, % at 20 µM; P54829; recombinant STEP, OMFP fluorogenic substrate, fluorescence; 360,000 compounds, 0.25% hits;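 active = inhibition at 20 µM, scaled per plate between control wells, above about 37%, limit read from the data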;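 note: 0% = DMSO with enzyme and substrate and 100% = substrate only without enzyme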
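System: isolated STEP enzyme; schedule: 20 min enzyme reaction at room temperature, protected from light; medium: Bis-Tris buffer pH 6.0, 2.5 mM DTT, 0.005% Tween 20; signal: fluorescence, 480/540 nm; dosing: single compound dose of 20 µM, 1% DMSO final; also added: OMFP substrate, 25 µM final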
Scp1 confirm = Scp-1 (human) inhibition, single-dose confirmed. shares compounds with Scp1 inh. recombinant SCP-1 catalytic domain, phosphate release, malachite green absorbance. inhibition, % at 20 µM. 2,500 compounds, 61% hits. AID 540281;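 note: plate controls were DMSO with enzyme for no effect and buffer wells lacking enzyme for full effect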
MG interference = interferes with malachite green readout, flagging false Scp-1 hits | shares compounds with Scp1 inh | apparent inhibition (interference), % at 20 µM | 2,500 tested, under 10 active | Colorimetric interference counterscreen, malachite green absorbance 630 nm;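 note: compounds added after enzyme reaction finished so only phosphate colour detection is probed; plate controls were DMSO wells with completed Scp-1 reaction for no effect and substrate wells lacking enzyme for full effect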
Scp1 DSF = Scp-1 (human) binding by thermal shift; shares compounds with Scp1 inh; Recombinant SCP1, Sypro Orange thermal shift Tm; thermal shift relative to vanadate control, % at 40 µM; 1,500 compounds, 25% hits;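 active = substances whose mean melting-temperature shift, as a percentage of the reference inhibitor's shift, reaches about 5.3%, limit read from the data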;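 note: 0% = Tm of DMSO wells and 100% = Tm with sodium orthovanadate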
* = called active by the depositor; . = no result shown. A selection: hits, their analogues and other compounds. The true share with any hit is near 2.3%.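 Rule for the calls, unless noted: active = inhibition of at least 30% at 20 µM; inactive = the rest.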

SMILES | DNMT1 inh | Scp1 inh | Rpn11 block | SUMO1-SIM PPI | LMPTP inh | STEP inh | Scp1 confirm | MG interference | others
N#Cc1c(SCc2ccccc2)sc(C(=O)c2ccccc2)c1N | -13 | -16 | 5 | -8 | 2 | 18 | . | .
Cc1ccsc1/C=N/NC(=O)c1c[nH]c2ccccc12 | -1 | 69* | -3 | -8 | 1 | 0 | -14 | -15
O=c1nc2cccc3c2=c(/c1=C(\O)c1ccccc1)c1ccccc1c3=O | 38 | 72* | -28 | 5 | 8 | 4 | 58* | -20 | Scp1 DSF=3
O=C(NCc1ccccc1Cl)C(=O)NCC1OCCCN1S(=O)(=O)c1cccs1 (configuration not stated) | -4 | -7 | 2 | -1 | 1 | -1 | . | .
CCc1c(O)nc(SCC(=O)Nc2ccc(Br)cc2)n(-c2ccc(C)cc2)c1=O | -2 | -5 | 20 | 18 | 0 | -1 | . | .
O=C(CCCN1C(=O)/C(=C/c2cccs2)SC1=S)Nc1ccccn1 | -4 | -8 | 4 | -10 | 1 | 4 | . | .
CC(C)(C)[C@H]1C=C(C(N)=O)O[C@@H](OCCCCO)C1 | -6 | -1 | 2 | 0 | -1 | 0 | . | .
Cn1c(=O)c2c(nc(SCc3cccnc3)n2Cc2ccccc2)n(C)c1=O | 3 | -3 | -8 | 2 | 1 | 2 | . | .
CCCc1c(C(=O)N/N=C/C(C)=C/c2ccccc2)nnn1-c1nonc1N | 6 | -6 | -9 | -2 | 1 | 1 | . | .
CCOc1cc(/C=N/N=C2/NC(=O)C(CC(=O)O)S2)ccc1OCc1ccc(Cl)cc1 (configuration not stated) | -1 | 75* | 7 | 0 | 1 | 6 | 69* | -11 | Scp1 DSF=-14
Cc1cc2c(NC(=O)CC(C)(C)CC(=O)O)cccc2nn1 | -16 | 52* | -13 | -1 | 1 | 4 | -8 | -11
CCc1ccc(NC(=O)C2CCCN(S(=O)(=O)c3cccnc3)C2)cc1 (configuration not stated) | 1 | 3 | -4 | 5 | 0 | -2 | . | .
CCOC(=O)N1CCC(=NNC(=O)Cn2ccc(C(F)(F)F)n2)CC1 | -2 | -5 | 7 | 1 | -1 | -3 | . | .
CCOCCCNCc1ccc(OCc2ccccc2C)c(OC)c1 | 0 | 0 | -5 | 3 | 0 | -2 | . | .
COCCNC(=O)CSc1nnc(-c2ccccc2F)n1Cc1ccccc1 | 0 | -3 | 9 | 1 | -1 | 0 | . | .
Clc1cccc(CNc2ccn3nc(-c4ccccc4)cc3n2)c1 | -24 | . | -6 | 2 | 4 | 0 | . | .
COc1cccc(NC(=O)N(C)C[C@H]2Oc3cc(C#Cc4ccncc4)ccc3S(=O)(=O)N([C@H](C)CO)C[C@H]2C)c1 | -12 | . | 11 | -1 | 1 | -3 | . | .
COc1cc(/C=C2/C(=O)NN(c3ccc(C)c(Cl)c3)C2=O)cc([N+](=O)[O-])c1O | 39 | 61* | 6 | -1 | 2 | 86* | 74* | -15 | Scp1 DSF=569*
C=CCn1c(SCC(=O)NCCOC)nc2scc(-c3ccco3)c2c1=O | 7 | 52* | 0 | 15 | 2 | 1 | 16 | -25
CCN(CC)CCN1C(=O)c2oc3ccccc3c(=O)c2C1c1cccc(Br)c1 (configuration not stated) | -2 | -7 | 7 | -1 | -2 | 3 | . | .
O=[N+]([O-])c1ccc(Cl)c(-c2ccc(/C=N/n3cnnc3)o2)c1 | 7 | 62* | -14 | -19 | 4 | 10 | 52* | -13 | Scp1 DSF=2
COc1ccc(C)cc1NC(=O)c1cc(C2CC2)nc2c1c(C)nn2C1CCS(=O)(=O)C1 (configuration not stated) | 0 | -5 | -4 | -3 | 0 | -1 | . | .
Cc1cccc(NC(=O)CN2C(=O)S/C(=C\c3ccc(O)c([N+](=O)[O-])c3)C2=O)c1 | -4 | 80* | -2 | -2 | 8 | 5 | 77* | -4 | Scp1 DSF=26*
O=C1C=CC(=O)c2c(O)c(N3CCN(CCOCCO)CC3)c(Br)c(O)c21 | 98* | 70* | -90 | 109* | 77* | 86* | . | .
COc1cccc(/C=c2\sc3nc(-c4cccs4)nn3c2=O)c1OC | 4 | -21 | 6 | 25 | 1 | 1 | . | .
SMILES | DNMT1 inh | Scp1 inh | Rpn11 block | SUMO1-SIM PPI | LMPTP inh | STEP inh | Scp1 confirm | MG interference | others
Cc1cc(CC(=O)O)c2oc(-c3ccoc3)cc(=O)c2c1 | . | 75* | . | . | . | . | 46* | -15 | Scp1 DSF=5
C=CCS(=O)(=O)N1CCC(CCOc2ccccc2)(C(=O)OCC)CC1 | 3 | -4 | -3 | -2 | 0 | -3 | . | .
CCOc1cccc2cc(C(=O)NCc3cccnc3)c(=O)oc12 | 4 | -2 | -1 | -21 | -2 | -5 | . | .
CC(C)C(C)NC(=O)CN1C(=O)NC(c2ccccc2)(c2ccccc2)C1=O (configuration not stated) | 0 | -4 | -2 | 0 | 0 | -5 | . | .
O=C(NNC(=O)c1ccc2ccccc2c1)c1ccc(Cl)c(Cl)c1 | 26 | 64* | -10 | 3 | 15 | 1 | 58* | -8 | Scp1 DSF=-23
C#CCn1c(=NC(=O)c2ccc(Br)s2)sc2cc(NC(C)=O)ccc21 | 34 | 54* | 15 | 0 | 6 | 19 | 70* | -7 | Scp1 DSF=2
Cc1ccc(NC(=O)/C=C/c2ccco2)nc1 | 11 | 63* | -9 | -11 | 0 | -3 | 34* | -15 | Scp1 DSF=-5
O=C(Nc1ccccc1O)c1ccc2c(c1)C(=O)N(Cc1ccco1)C2=O | 4 | 68* | -8 | -4 | 17 | 6 | 59* | -14 | Scp1 DSF=4
Clc1ccc(C2=NCCN2)cc1 | 1 | -4 | 6 | 0 | -2 | -2 | . | .
